Experimental data from ChEMBL document CHEMBL1926503, “Efficient one-pot preparation of novel fused chromeno[2,3-d]pyrimidine and pyrano[2,3-d]pyrimidine derivatives” (2012).

Key:
Assay type in all cases: functional
[1] = system: Pseudomonas aeruginosa; assay: Antibacterial activity against Pseudomonas aeruginosa at 1 to 10 mg/mL after 24 hrs by agar well diffusion method
How it was run: (§1)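 Agar well diffusion. Bacterial pellets from a 24 h culture (about 10⁴–10⁶ CFU/ml) were spread on nutrient agar (tryptone 1%, yeast extract 0.5%, NaCl 0.5%, agar 1%, pH 7.0). Wells received DMSO solutions at 10 mg/mL, with DMSO as control and tetracycline as reference. Plates ran 24 h at 37 °C. Each zone was measured three times by caliper and averaged; three runs per culture.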

[2] = system: Aspergillus flavus; assay: Antifungal activity against Aspergillus flavus after 3 to 4 days by agar well diffusion method
How it was run: (§2)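 Agar well diffusion on Sabouraud dextrose agar (glucose–peptone–agar 40:10:15), with cultures purified by single-spore isolation. Wells (4 mm × 2 mm) were sealed at the bottom with 0.8% soft agar and loaded with DMSO solutions. DMSO served as control and amphotericin B as reference. Incubation was 30 °C for 3–4 days; each zone was measured three times by caliper and averaged.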

[3] = system: Aspergillus flavus; assay: Antifungal activity against Aspergillus flavus at 1 to 10 mg/mL after 3 to 4 days by agar well diffusion method
How it was run: (§3)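 Fungi were grown on Sabouraud dextrose agar (glucose–peptone–agar 40:10:15) after single-spore purification. Wells (4 mm × 2 mm) were cut and their bottoms sealed with 0.8% soft agar, then loaded with DMSO solutions at 10 mg/mL. DMSO served as control and amphotericin B as reference. Plates incubated at 30 °C for 3–4 days. Inhibition zone diameter was measured three times by caliper and averaged.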

[4] = system: Candida albicans; assay: Antifungal activity against Candida albicans after 3 to 4 days by agar well diffusion method; how it was run: as §2
[5] = system: Staphylococcus aureus; assay: Antibacterial activity against Staphylococcus aureus at 1 to 10 mg/mL after 24 hrs by agar well diffusion method; how it was run: as §1
[6] = system: Candida albicans; assay: Antifungal activity against Candida albicans at 1 to 10 mg/mL after 3 to 4 days by agar well diffusion method; how it was run: as §3

Row | SMILES | diameter of the inhibition zone (DIZ) [1] | MIC [2] | diameter of the inhibition zone (DIZ) [3] | MIC [4] | diameter of the inhibition zone (DIZ) [5] | diameter of the inhibition zone (DIZ) [6]
1 | O=c1[nH]c(=S)nc2oc3cc(O)ccc3cc1-2 | 14 mm | < 50 µg/mL | 0 mm | < 50 µg/mL | 15 mm | 0 mm
2 | COc1cc(C2C(C#N)=C(N)Oc3[nH]c(=S)[nH]c(=O)c32)cc(OC)c1OC (centres undefined) | 13 mm | < 50 µg/mL | 0 mm | < 50 µg/mL | 13 mm | 10 mm
3 | CCOC(=O)C1=C(N)Oc2[nH]c(=S)[nH]c(=O)c2C1c1ccc(Cl)cc1 (centres undefined) | 19 mm | < 50 µg/mL | 0 mm | < 50 µg/mL | 16 mm | 13 mm
4 | CCOC(=O)C1=C(N)Sc2[nH]c(=S)[nH]c(=S)c2C1c1ccc(Cl)cc1 (centres undefined) | 18 mm | < 50 µg/mL | 14 mm | < 50 µg/mL | 16 mm | 14 mm
5 | CCOC=C1C(=O)NC(=S)NC1=O | 13 mm | – | 0 mm | – | 13 mm | 12 mm
6 | NNC=C1C(=O)NC(=S)NC1=O | 18 mm | – | 36 mm | – | 18 mm | 0 mm
7 | COc1cc(C2c3c(nc(N)c(C#N)c3N)Oc3[nH]c(=S)[nH]c(=O)c32)cc(OC)c1OC (centres undefined) | 12 mm | < 50 µg/mL | 0 mm | < 50 µg/mL | 13 mm | 10 mm
8 | COc1cc(C2C(C#N)=C(NS(=O)(=O)c3ccccc3)Oc3[nH]c(=S)[nH]c(=O)c32)cc(OC)c1OC (centres undefined) | 13 mm | < 50 µg/mL | 0 mm | < 50 µg/mL | 14 mm | 12 mm
9 | COc1cc(C2c3c(nc[nH]c3=O)Oc3[nH]c(=S)[nH]c(=O)c32)cc(OC)c1OC (centres undefined) | 13 mm | < 50 µg/mL | 0 mm | < 50 µg/mL | 15 mm | 11 mm
10 | C[C@@H]1[C@H](O)[C@@H](C)/C=C/C=C/C=C/C=C/C=C/C=C/C=C/[C@H](O[C@@H]2O[C@H](C)[C@@H](O)[C@H](N)[C@@H]2O)C[C@@H]2O[C@](O)(C[C@@H](O)C[C@@H](O)[C@H](O)CC[C@@H](O)C[C@@H](O)CC(=O)O[C@H]1C)C[C@H](O)[C@H]2C(=O)O [AMPHOTERICIN B] | – | – | 16 mm | – | – | 19 mm
11 | CN(C)[C@@H]1C(O)=C(C(N)=O)C(=O)[C@@]2(O)C(O)=C3C(=O)c4c(O)cccc4[C@@](C)(O)[C@H]3C[C@@H]12 [TETRACYCLINE] | 28 mm | – | – | – | 26 mm | –
